The source of these data is ChEMBL document CHEMBL1126871, “Non-steroidal glucocorticoid-like substances: receptor binding and in vivo activity” (J Med Chem, 1993).

For test [1], the target named is T1, Glucocorticoid receptor (Rattus norvegicus) (UniProt P06536).
T1 sequence (whole entry): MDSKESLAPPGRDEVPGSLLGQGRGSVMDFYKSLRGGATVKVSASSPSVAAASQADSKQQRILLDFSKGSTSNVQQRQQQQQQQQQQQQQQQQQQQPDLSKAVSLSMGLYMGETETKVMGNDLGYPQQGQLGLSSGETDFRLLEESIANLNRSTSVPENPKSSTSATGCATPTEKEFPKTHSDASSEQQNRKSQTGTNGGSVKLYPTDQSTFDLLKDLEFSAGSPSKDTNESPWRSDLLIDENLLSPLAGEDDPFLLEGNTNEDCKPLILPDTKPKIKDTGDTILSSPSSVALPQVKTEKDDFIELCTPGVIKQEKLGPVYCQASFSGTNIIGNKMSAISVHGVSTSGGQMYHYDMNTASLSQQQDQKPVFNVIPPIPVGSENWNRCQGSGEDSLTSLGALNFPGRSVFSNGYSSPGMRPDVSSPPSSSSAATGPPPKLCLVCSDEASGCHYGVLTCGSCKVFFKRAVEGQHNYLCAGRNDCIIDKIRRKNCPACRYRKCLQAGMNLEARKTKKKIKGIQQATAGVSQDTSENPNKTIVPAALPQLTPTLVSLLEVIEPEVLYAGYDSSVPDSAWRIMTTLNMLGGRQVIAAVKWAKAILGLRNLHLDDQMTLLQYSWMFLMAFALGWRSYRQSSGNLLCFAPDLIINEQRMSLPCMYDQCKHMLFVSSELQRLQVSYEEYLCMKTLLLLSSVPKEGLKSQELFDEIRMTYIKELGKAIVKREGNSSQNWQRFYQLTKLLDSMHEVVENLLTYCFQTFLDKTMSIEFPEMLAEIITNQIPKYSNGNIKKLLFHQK
Description: In vivo glucocorticoid profile, depression of adrenal weight in rat at 5 mg/kg peroral dose. In kind it is functional, organism-based. On the set-up: dose 5 mg/kg. The method in brief:
(§1)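 Two-week oral glucocorticoid profile in rats. Thymus weight, adrenal weight and body weight gain are each expressed as % change from control.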

Test [2] has as its target T1, Glucocorticoid receptor (Rattus norvegicus). The experiment in a line: (§2) In vivo glucocorticoid profile, depression of adrenal weight in rat at 1 mg/kg peroral dose. The arrangement: dose 1 mg/kg. The format is functional, organism-based. The method, boiled down: as §1
Test [3] shares this target. Description: (§3) In vivo glucocorticoid profile, depression of adrenal weight in rat at 25 mg/kg peroral dose. The format is functional, organism-based. On the set-up: dose 25 mg/kg. The method, boiled down: (§4)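 Two-week oral dosing test in rats. At the end, thymus weight, adrenal weight and body weight gain are recorded and expressed as % change from control.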
For test [4] the target is unchanged. The experiment in a line: (§5) In vivo glucocorticoid profile, depression of thymus weight in rat at 1 mg/kg peroral dose. The arrangement: dose 1 mg/kg. The format is functional, organism-based. The method, boiled down: as §1
For test [5] the target is unchanged. Description: (§6) In vivo glucocorticoid profile, depression of thymus weight in rat at 25 mg/kg peroral dose. In kind it is functional, organism-based. On the set-up: dose 25 mg/kg. The method in brief: as §4
Test [6] shares this target. The experiment in a line: (§7) In vivo glucocorticoid profile, depression of body weight gain without altered food consumption in rat at 25 mg/kg peroral dose. In kind it is functional, organism-based. On the set-up: dose 25 mg/kg. The method, boiled down: as §4
Test [7] shares this target. Description: (§8) In vivo glucocorticoid profile, depression of body weight gain without altered food consumption in rat at 5 mg/kg peroral dose. On the set-up: dose 5 mg/kg. The format is functional, organism-based. The method in brief: as §4
For test [8] the target is unchanged. The experiment in a line: In vivo glucocorticoid profile, depression of thymus weight in rat at 5 mg/kg peroral dose. On the set-up: dose 5 mg/kg. The format is functional, organism-based. The method, boiled down:
as §1

Test [9] shares this target. Description: In vivo anti-inflammatory activity in the rat, alpha-tocopherol filled pouch peroral dose. The format is functional, organism-based. The method in brief: (§9)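 Rats receive an air-filled pouch injected with 0.5 mL DL-α-tocopherol. Oral doses are given daily for 7 days, starting on the day of pouch formation, as suspensions in 1% gum tragacanth. ED50 is in mg/kg po.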

For test [10] the target is unchanged. The experiment in a line: (§10) In vivo glucocorticoid profile, depression of body weight gain without altered food consumption in rat at 1 mg/kg peroral dose. The format is functional, organism-based. The arrangement: dose 1 mg/kg. The method in brief:
as §4

Test [11] shares this target. The experiment in a line: In vivo glucocorticoid profile, depression of adrenal weight in rat at 50 mg/kg peroral dose. In kind it is functional, organism-based. On the set-up: dose 50 mg/kg. The method, boiled down:
as §1

Test [12] has the same target. The experiment in a line: In vivo antiinflammatory activity in the rat, alpha-tocopherol filled pouch 25 mg/kg peroral dose; IA = inactive. In kind it is functional, organism-based. On the set-up: dose 25 mg/kg. The method, boiled down: as §9
The target is the same in test [13]. The experiment in a line: In vivo glucocorticoid profile, depression of body weight gain without altered food consumption in rat at 50 mg/kg peroral dose. In kind it is functional, organism-based. The arrangement: dose 50 mg/kg. The method, boiled down:
as §1

Test [14] has the same target. Description: In vivo glucocorticoid profile, depression of thymus weight in rat at 50 mg/kg peroral dose. The format is functional, organism-based. On the set-up: dose 50 mg/kg. The method, boiled down:
as §1

Test [15] has the same target. Described as §3. On the set-up: dose 25 mg/kg. In kind it is functional, organism-based. The method, boiled down: as §1
The source holds these as a separate data set.

Test [16] has the same target. The description is as §6. On the set-up: dose 25 mg/kg. In kind it is functional, organism-based. The method, boiled down: as §1
This is another data set of the same source.

For test [17] the target is unchanged. The experiment in a line: In vivo antiinflammatory activity in the rat, alpha-tocopherol filled pouch 70 mg/kg peroral dose; IA = inactive. On the set-up: dose 70 mg/kg. The format is functional, organism-based.
The target is the same in test [18]. The description is as §7. The format is functional, organism-based. The arrangement: dose 25 mg/kg. The method, boiled down:
as §1
This is another data set of the same source.

The target is the same in test [19]. Described as §8. The arrangement: dose 5 mg/kg. The format is functional, organism-based. The method, boiled down:
as §1
The source holds these as a separate data set.

The target is the same in test [20]. The description is as §10. The arrangement: dose 1 mg/kg. In kind it is functional, organism-based. The method, boiled down:
as §1
The source holds these as a separate data set.

Test [21] shares this target. Description: In vivo antiinflammatory activity in the rat, alpha-tocopherol filled pouch 48 mg/kg peroral dose; IA = inactive. On the set-up: dose 48 mg/kg. The format is functional, organism-based.
The target is the same in test [22]. The description is as §2. The format is functional, organism-based. The arrangement: dose 1 mg/kg. The method in brief:
as §4
The source holds these as a separate data set.

For test [23] the target is unchanged. Described as §5. On the set-up: dose 1 mg/kg. The format is functional, organism-based. The method in brief:
as §4
This is another data set of the same source.

For test [24] the target is unchanged. The experiment in a line: Relative binding affinity (RBA) for glucocorticoid receptor from rat liver cytosol by displacement of [3H]-RU-28,362. The method, boiled down: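 Competitive binding to glucocorticoid receptor in liver cytosol from adrenalectomized rats, with [3H]RU28362 as ligand. RBA is derived from the concentrations of dexamethasone and of competitor giving 50% binding inhibition. A value of zero means binding was too low to measure.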
A general note: Displacement assays read how much labelled ligand stays bound in the presence of the test substance.

The source made the active and inactive calls. No cut-off for these calls is given here.

A word on the ED50: it is the midpoint of the dose-response relation. Take `C[C@]12Cc3cnn(-c4ccc(F)cc4)c3C=C1CC[C@@H]1OC3(CC=C12)C(=O)NC(=O)NC3=O`: the Change is -30% in [1]; 0% in [2]; -53% in test [3]; 0% in test [4]; -84% in test [5]; -72% in test [8]. Besides, the Weight gain in test [6] was -180; in [7], -140; in test [10], -65. This compound yielded a median effective dose (ED50) in [9] of 4 mg/kg.
On to `CCCN1C(=O)N(CCC)C(=O)C2(CC=C3[C@H](CCC4=Cc5c(cnn5-c5ccc(F)cc5)C[C@@]43C)O2)C1=O`, for which the Change in test [11] and in [14] was 0% each time. Besides, the ED50 entry in test [12] is “inactive”. In [13], this compound gave a Weight gain of 0.
Regarding `COC(=O)CN1C(=O)N(CC(=O)OC)C(=O)C2(CC=C3[C@H](CCC4=Cc5c(cnn5-c5ccc(F)cc5)C[C@@]43C)O2)C1=O`, the Change in test [15] and in test [16] was 0% in each case. In addition, in [17], the ED50 result was “inactive”. Besides, the Weight gain in test [18] amounted to 0.
Regarding `C[C@]12Cc3cnn(-c4ccc(F)cc4)c3C=C1CC[C@@H]1OC3(CC=C12)C(=O)c1ccccc1C3=O`, the Change is -64% in test [1], -56% in test [2], -61% in [4] and -79% in test [8]. Also, the Weight gain was -224 in test [19] and -129 in test [20]. The same compound registered an ED50 in test [9] of 10 mg/kg.
For the compound `C[C@]12CCC(=O)C=C1CC[C@@H]1[C@@H]2[C@@H](O)C[C@@]2(C)[C@H]1CC[C@]2(O)C(=O)CO`, the 50% effect level in [9] (ED50) was put at a dose of 18 mg/kg.
As for `C#CCN1C(=O)N(CC#C)C(=O)C2(CC=C3[C@H](CCC4=Cc5c(cnn5-c5ccc(F)cc5)C[C@@]43C)O2)C1=O`, the Change in test [1] and in test [8] was 0% each time. In [19], this compound returned a Weight gain of 0.
As for `C=CCN1C(=O)N(CC=C)C(=O)C2(CC=C3[C@H](CCC4=Cc5c(cnn5-c5ccc(F)cc5)C[C@@]43C)O2)C1=O`, the Change in [11] was -37%; in test [14] it was -34%. Further, the ED50 result in test [21] was “inactive”. In test [13], this compound yielded a Weight gain of -58.
As for `C#C[C@]1(O)CCC2[C@@H]3CCC4=Cc5c(cnn5-c5ccc(F)cc5)C[C@]4(C)C3=CC[C@@]21C` (stereo partly specified), the Change was -35% in [22], -60% in test [1], -41% in test [23] and -76% in test [8]. Besides, the Weight gain was -145 in test [19] and 0 in test [10].
With `CN1C(=O)N(C)C(=O)C2(CC=C3[C@H](CCC4=Cc5c(cnn5-c5ccncc5)C[C@@]43C)O2)C1=O`, the RBA in test [24] was 0.72%.
With `CN1C(=O)N(C)C(=O)C2(CC=C3[C@H](CC[C@H]4Cc5c(cnn5-c5ccncc5)C[C@]34C)O2)C1=O`, in test [24], the RBA was 0%.
